Experiments:
[1] = Growth inhibition of human UO31 cells assessed as cell growth at 10^-4 M incubated for 48 hrs by sulforhodamine B assay; type: functional; conditions: UO-31, 48 h, read-out: Activity
[2] = Growth inhibition of human PC3 cells assessed as cell growth at 10^-4 M incubated for 48 hrs by sulforhodamine B assay; type: functional; conditions: PC-3, 48 h, read-out: Activity
[3] = tested on: MDA-MB-468; test: Growth inhibition of human MDA-MB-468 cells assessed as cell growth at 10^-4 M incubated for 48 hrs by sulforhodamine B assay; type: functional; conditions: MDA-MB-468, 48 h, read-out: Activity
[4] = tested on: NCI/ADR-RES; test: Growth inhibition of human NCI/ADR-RES cells incubated for 48 hrs by sulforhodamine B assay; type: functional
Procedure, shortened: (§1)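 Cells were plated at 5,000–40,000 per well according to doubling time and preincubated 24 h at 37 °C in 5% CO2; time-zero plates were then TCA-fixed. Five concentrations (10-fold or ½-log dilutions, DMSO stock) were incubated 48 h. Cells were TCA-fixed, stained with 0.4% SRB and read at 515 nm. GI50 was taken where [(Ti−Tz)/(C−Tz)]×100 = 50.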

[5] = Growth inhibition of human UO31 cells incubated for 48 hrs by sulforhodamine B assay; type: functional; conditions: UO-31, 48 h; for CC50: read-out: pLC50 (the source's name) (converted); procedure, shortened: as §1
[6] = Growth inhibition of human SKOV3 cells assessed as cell growth at 10^-5 M incubated for 48 hrs by sulforhodamine B assay; type: functional; conditions: SK-OV-3, 48 h, read-out: Activity
[7] = tested on: NCI-H226; test: Growth inhibition of human NCI-H226 cells assessed as cell growth at 10^-7 M incubated for 48 hrs by sulforhodamine B assay; type: functional; conditions: NCI-H226, 48 h, read-out: Activity
[8] = tested on: T47D; test: Growth inhibition of human T47D cells assessed as cell growth at 10^-5 M incubated for 48 hrs by sulforhodamine B assay; type: functional; conditions: read-out: Activity
[9] = tested on: NCI-H522; test: Growth inhibition of human NCI-H522 cells assessed as cell growth at 10^-4 M incubated for 48 hrs by sulforhodamine B assay; type: functional; conditions: NCI-H522, 48 h, read-out: Activity
[10] = Growth inhibition of human LOXIMVI cells assessed as cell growth at 10^-7 M incubated for 48 hrs by sulforhodamine B assay; type: functional; conditions: LOX IMVI, read-out: Activity
[11] = tested on: Malme-3M; test: Growth inhibition of human MALME-3M cells assessed as cell growth at 10^-7 M incubated for 48 hrs by sulforhodamine B assay; type: functional; conditions: read-out: Activity
[12] = tested on: NCI/ADR-RES; test: Growth inhibition of human NCI/ADR-RES cells assessed as cell growth at 10^-4 M incubated for 48 hrs by sulforhodamine B assay; type: functional; conditions: read-out: Activity
[13] = tested on: 786-0; test: Growth inhibition of human 786-0 cells assessed as cell growth at 10^-4 M incubated for 48 hrs by sulforhodamine B assay; type: functional; conditions: 786-0, 48 h, read-out: Activity
Procedure, shortened: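 Five-dose assay: five concentrations from 10-fold or ½-log serial dilutions. Cells are plated at 5,000–40,000 per well according to doubling time, grown 24 h, then exposed 48 h at 37 °C, 5% CO₂. Fixed with cold 50% TCA (final addition) for 60 min at 4 °C and stained with 0.4% SRB in 1% acetic acid. Bound dye is solubilized in 10 mM Tris base and read at 515 nm. GI₅₀ is where [(Ti−Tz)/(C−Tz)]×100 = 50, with a time-zero plate as Tz.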

[14] = Growth inhibition of human OVCAR4 cells assessed as cell growth at 10^-7 M incubated for 48 hrs by sulforhodamine B assay; type: functional; conditions: OVCAR-4, 48 h, read-out: Activity
[15] = Growth inhibition of human SKOV3 cells assessed as cell growth at 10^-7 M incubated for 48 hrs by sulforhodamine B assay; type: functional; conditions: SK-OV-3, 48 h, read-out: Activity
[16] = Growth inhibition of human Hs 578T cells assessed as cell growth at 10 uM incubated for 48 hrs by sulforhodamine B assay; type: functional; conditions: read-out: Activity
[17] = Growth inhibition of human RPMI8226 cells assessed as cell growth at 10^-8 M incubated for 48 hrs by sulforhodamine B assay; type: functional; conditions: RPMI-8226, 48 h, read-out: Activity
[18] = Growth inhibition of human RXF393 cells assessed as cell growth at 10^-7 M incubated for 48 hrs by sulforhodamine B assay; type: functional; conditions: RXF 393, 48 h, read-out: Activity
[19] = tested on: NCI-H23; test: Growth inhibition of human NCI-H23 cells assessed as cell growth at 10^-8 M incubated for 48 hrs by sulforhodamine B assay; type: functional; conditions: NCI-H23, 48 h, read-out: Activity
[20] = Growth inhibition of human HCT116 cells assessed as cell growth at 10^-8 M incubated for 48 hrs by sulforhodamine B assay; type: functional; conditions: HCT-116, 48 h, read-out: Activity
Procedure, shortened: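 Cells seeded at 5,000–40,000/well according to doubling time and preincubated 24 h at 37 °C, 5% CO2. Time-zero plates were TCA-fixed. DMSO concentrate was diluted in medium with 50 µg/ml gentamicin to give five concentrations (10-fold or ½ log steps), then exposed 48 h. Cells were TCA-fixed, stained with 0.4% SRB and read at 515 nm. Percent growth was taken against time-zero and control; GI50, TGI and LC50 derived.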

[21] = tested on: M14; test: Growth inhibition of human M14 cells assessed as cell growth at 10^-6 M incubated for 48 hrs by sulforhodamine B assay; type: functional; conditions: M14, 48 h, read-out: Activity
[22] = tested on: NCI-H226; test: Growth inhibition of human NCI-H226 cells assessed as cell growth at 10^-5 M incubated for 48 hrs by sulforhodamine B assay; type: functional; conditions: NCI-H226, 48 h, read-out: Activity
[23] = tested on: NCI-H322M; test: Growth inhibition of human NCI-H322M cells assessed as cell growth at 10^-5 M incubated for 48 hrs by sulforhodamine B assay; type: functional; conditions: read-out: Activity
[24] = Growth inhibition of human OVCAR4 cells assessed as cell growth at 10^-5 M incubated for 48 hrs by sulforhodamine B assay; type: functional; conditions: OVCAR-4, 48 h, read-out: Activity
[25] = Growth inhibition of human OVCAR8 cells assessed as cell growth at 10^-5 M incubated for 48 hrs by sulforhodamine B assay; type: functional; conditions: OVCAR-8, 48 h, read-out: Activity
[26] = target: Albumin (Bos taurus, UniProt P02769); test: Binding affinity to bovine serum albumin assessed as enhancement in emission spectra up to 20 uM by fluorescence spectroscopic analysis relative to control; type: ADME; conditions: cattle, isolated protein
Chain of Albumin (P02769 whole entry): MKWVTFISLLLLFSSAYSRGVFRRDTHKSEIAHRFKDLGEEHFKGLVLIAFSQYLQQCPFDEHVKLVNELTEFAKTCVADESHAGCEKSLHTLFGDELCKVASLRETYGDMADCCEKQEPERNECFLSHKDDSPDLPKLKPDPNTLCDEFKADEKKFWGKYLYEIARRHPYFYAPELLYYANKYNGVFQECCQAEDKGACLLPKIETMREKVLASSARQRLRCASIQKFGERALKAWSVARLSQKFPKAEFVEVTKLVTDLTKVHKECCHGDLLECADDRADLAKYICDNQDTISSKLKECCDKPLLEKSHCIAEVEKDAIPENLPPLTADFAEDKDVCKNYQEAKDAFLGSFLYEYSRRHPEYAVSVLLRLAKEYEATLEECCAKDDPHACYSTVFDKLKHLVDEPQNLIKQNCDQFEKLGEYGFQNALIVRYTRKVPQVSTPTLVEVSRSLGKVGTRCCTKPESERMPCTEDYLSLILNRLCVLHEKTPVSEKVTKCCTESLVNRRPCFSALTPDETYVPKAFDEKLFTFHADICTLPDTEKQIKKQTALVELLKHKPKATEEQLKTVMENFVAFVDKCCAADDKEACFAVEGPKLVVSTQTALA
Procedure, shortened: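 Fluorescence titration of 10 µM BSA in 0.1 M phosphate buffer pH 7.4 with compound at 0–20 µM, diluted from DMSO stocks. Excitation 280 nm, slit 10 nm, 1 cm quartz cell, 300 K. Changes in the 350 nm Trp emission, new bands near 370–373 nm and isoemissive points are read against BSA alone.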

[27] = Growth inhibition of human ovarian cancer cells incubated for 48 hrs by sulforhodamine B assay; type: functional; conditions: Cancer cell lines; for CC50: read-out: LC50 (the source's name)
[28] = read-out: LC50 (the source's name)
[29] = read-out: pLC50 (the source's name) (converted)

Compound | growth at 100 µM [1] [%] | growth at 100 µM [2] [%] | growth at 100 µM [3] [%] | GI50 ([4]; read-out: GI50) [µM] | TGI ([4]; read-out: TGI) [µM] | GI50 ([4]; read-out: pGI50 (converted)) [µM] | TGI ([4]; read-out: pTGI (converted)) [µM] | GI50 ([5]; read-out: GI50) [µM] | TGI ([5]; read-out: TGI) [µM] | GI50 ([5]; read-out: pGI50 (converted)) [µM] | TGI ([5]; read-out: pTGI (converted)) [µM] | growth at 10 µM [6] [%] | growth at 0.1 µM [7] [%] | growth at 10 µM [8] [%] | growth at 100 µM [9] [%] | growth at 0.1 µM [10] [%] | growth at 0.1 µM [11] [%] | growth at 100 µM [12] [%] | growth at 100 µM [13] [%] | growth at 0.1 µM [14] [%] | further results
Clc1ccc(-c2nc(Nc3ccc(-c4nc5ccccc5[nH]4)cc3)nc(N3CCOCC3)n2)cc1 | -41 | -45 | -41 | 0.631 | 2.19 | 0.631 | 2.19 | 1.51 | 3.03 | 1.51 | 3.02 | -96 | 106 | -62 | -41 | 94 | 101 | -7 | -21 | 98 | growth at 0.1 µM [15]: 99%; growth at 10 µM [16]: -40.2%; growth at 0.01 µM [17]: 100%; growth at 0.1 µM [18]: 106%; growth at 0.01 µM [19]: 97%; growth at 0.01 µM [20]: 99%; growth at 1 µM [21]: 18%; growth at 10 µM [22]: -55%; growth at 10 µM [23]: -80%; growth at 10 µM [24]: -86%; growth at 10 µM [25]: -79%; Activity [26]: 49.1%; GI50 [27]: 0.92 µM; TGI [27]: 2.3 µM; CC50 [27]: 5.2 µM
c1ccc2[nH]c(-c3ccc(Nc4nc(N5CCCCC5)nc(N5CCOCC5)n4)cc3)nc2c1 | -36 | -19 | -31 | 4.69 | 55.2 | 4.68 | 55 | 2 | 5.14 | 2 | 5.13 | -37 | 84 | -46 | -29 | 95 | 85 | -10 | -87 | 97 | CC50 [4, 28]: > 100 µM; CC50 [4, 29]: > 100 µM; LC50 [5]: > 100 µM; CC50 [5]: > 100 µM; growth at 0.1 µM [15]: 101%; growth at 10 µM [16]: -12.6%; growth at 0.01 µM [17]: 97%; growth at 0.1 µM [18]: 91%; growth at 0.01 µM [19]: 98%; growth at 0.01 µM [20]: 100%; growth at 1 µM [21]: 93%; growth at 10 µM [22]: 12%; growth at 10 µM [23]: 29%; growth at 10 µM [24]: 22%; growth at 10 µM [25]: 9%; Activity [26]: 49.74%; GI50 [27]: 3.46 µM; TGI [27]: 22.6 µM; CC50 [27]: 26.9 µM
c1ccc(-c2nc(Nc3ccc(-c4nc5ccccc5[nH]4)cc3)nc(N3CCOCC3)n2)cc1 | -76 | -82 | -58 | 1.93 | 5.53 | 1.95 | 5.5 | 1.32 | 2.91 | 1.32 | 2.88 | -62 | 120 | -56 | -74 | 96 | 131 | -33 | -71 | 103 | CC50 [4, 28]: > 100 µM; CC50 [4, 29]: > 100 µM; LC50 [5]: 6.4 µM; CC50 [5]: 6.46 µM; growth at 0.1 µM [15]: 104%; growth at 10 µM [16]: -39.9%; growth at 0.01 µM [17]: 100%; growth at 0.1 µM [18]: 96%; growth at 0.01 µM [19]: 95%; growth at 0.01 µM [20]: 99%; growth at 1 µM [21]: 69%; growth at 10 µM [22]: -60%; growth at 10 µM [23]: -79%; growth at 10 µM [24]: -97%; growth at 10 µM [25]: -78%; Activity [26]: 22.78%; GI50 [27]: 1.85 µM; TGI [27]: 3.88 µM; CC50 [27]: 6.84 µM
Fc1ccc(-c2nc(Nc3ccc(-c4nc5ccccc5[nH]4)cc3)nc(N3CCOCC3)n2)cc1 | -16 | -6 | -19 | 3.18 | 26.7 | 3.16 | 26.9 | 2.16 | 5.64 | 2.14 | 5.62 | -35 | 111 | -50 | -31 | 95 | 95 | -13 | -68 | 104 | CC50 [4, 28]: > 100 µM; CC50 [4, 29]: > 100 µM; LC50 [5]: > 100 µM; CC50 [5]: > 100 µM; growth at 0.1 µM [15]: 98%; growth at 10 µM [16]: -11.9%; growth at 0.01 µM [17]: 100%; growth at 0.1 µM [18]: 100%; growth at 0.01 µM [19]: 94%; growth at 0.01 µM [20]: 90%; growth at 1 µM [21]: 95%; growth at 10 µM [22]: -8%; growth at 10 µM [23]: 16%; growth at 10 µM [24]: 3%; growth at 10 µM [25]: 2%; Activity [26]: 71.83%; GI50 [27]: 2.74 µM; TGI [27]: 11.5 µM; CC50 [27]: > 100 µM

— ChEMBL document CHEMBL3808334, “Synthesis and in vitro evaluation of novel triazine analogues as anticancer agents and their interaction studies with bovine serum albumin” (Eur J Med Chem, 2016)
